{"source": "paper PMC3356170", "about": "(International Journal of Nanomedicine, 2012)", "key": {"[1]": {"experiment": "Pharmacokinetics of two formulations in rats", "format": "in vivo, Sprague-Dawley (SD) rats", "in_short": "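SD rats (N = 6 per group) received 5 mg/kg intravenously or orally, dissolved in 0.9% NaCl. Blood was taken at set time points and centrifuged (3500 rpm, 10 min). Plasma (180 μL) was mixed with cantharidin internal standard and methanol (800 μL) and spun at 10,000 rpm for 10 min. NCTD was measured by LC-MS/MS (C18, 35°C; MRM m/z 185.0→141.1) against matrix-matched calibration from 0.1025 to 10.25 μg/mL, using peak-area ratio to internal standard. Group means gave parameters.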"}, "[2]": {"experiment": "Tissue distribution and elimination in mice", "format": "in vivo, ICR mice", "details": "after intravenous administration (table title)", "in_short": "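ICR mice (six per group) were used. Blood was drawn from the eye socket vein at each sampling time. After cervical dislocation, heart, liver, kidney, spleen and lung were excised, rinsed in saline, blotted and weighed. Bile was taken from the gall bladder by syringe. Tissues and fluids were homogenized and processed as for plasma. NCTD was quantified by LC-MS/MS.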"}, "[3]": {"experiment": "Survival time and urine output of dosed rats", "format": "in vivo"}, "[4]": {"details": "intravenous administration (5 mg/kg), N = 6, mean ± SD"}, "[5]": {"details": "oral administration (5 mg/kg), N = 6, mean ± SD"}}, "data": [{"smiles": "O=C1OC(=O)[C@H]2[C@@H]1[C@@H]1CC[C@H]2O1", "note": "[NCTD, Norcantharidin]", "values": [{"measurement": "AUC0-t", "setting": "[1]; [4]", "result": "9790 ± 1260", "unit": "ng·h/mL"}, {"measurement": "AUC0-∞", "setting": "[1]; [4]", "result": "10770 ± 2340", "unit": "ng·h/mL"}, {"measurement": "CL", "setting": "[1]; [4]", "result": "0.12 ± 0.02", "unit": "L/h"}, {"measurement": "MRT", "setting": "[1]; [4]", "result": "0.34 ± 0.10", "unit": "h"}, {"measurement": "Vd", "setting": "[1]; [4]", "result": "0.82 ± 0.45", "unit": "L/kg"}, {"measurement": "t1/2(α) distribution half-life", "setting": "[1]; [4]", "result": "0.26 ± 0.06", "unit": "h"}, {"measurement": "t1/2(β)", "setting": "[1]; [4]", "result": "2.63 ± 0.82", "unit": "h"}, {"measurement": "AUC0-t", "setting": "[1]; [5]", "result": "3850 ± 660", "unit": "ng·h/mL"}, {"measurement": "AUC0-∞", "setting": "[1]; [5]", "result": "3870 ± 690", "unit": "ng·h/mL"}, {"measurement": "CL", "setting": "[1]; [5]", "result": "0.32 ± 0.05", "unit": "L/h"}, {"measurement": "Cmax", "setting": "[1]; [5]", "result": "1210 ± 230", "unit": "ng/mL"}, {"measurement": "MRT", "setting": "[1]; [5]", "result": "5.49 ± 4.58", "unit": "h"}, {"measurement": "Tmax", "setting": "[1]; [5]", "result": "1.50 ± 0.44", "unit": "h"}, {"measurement": "Vd", "setting": "[1]; [5]", "result": "9.48 ± 6.59", "unit": "L/kg"}, {"measurement": "t1/2(a)", "setting": "[1]; [5]", "result": "0.56 ± 0.43", "unit": "h"}, {"measurement": "t1/2(α)", "setting": "[1]; [5]", "result": "0.72 ± 0.68", "unit": "h"}, {"measurement": "t1/2(β)", "setting": "[1]; [5]", "result": "5.08 ± 4.79", "unit": "h"}, {"measurement": "oral bioavailability", "setting": "[1]; oral versus intravenous administration, 5 mg/kg", "result": 39.3, "unit": "%"}, {"measurement": "Te (targeted efficiency)", "setting": "[2]; Bile", "result": 2.33}, {"measurement": "Te (targeted efficiency)", "setting": "[2]; Blood", "result": 30.74}, {"measurement": "Te (targeted efficiency)", "setting": "[2]; Heart", "result": 14.99}, {"measurement": "Te (targeted efficiency)", "setting": "[2]; Kidney", "result": 11.72}, {"measurement": "Te (targeted efficiency)", "setting": "[2]; Liver", "result": 10.07}, {"measurement": "Te (targeted efficiency)", "setting": "[2]; Lung", "result": 22.72}, {"measurement": "Te (targeted efficiency)", "setting": "[2]; Spleen", "result": 7.44}, {"measurement": "survival time of rats", "setting": "[3]; NCTD group", "result": "about 24 hours"}, {"measurement": "urine output compared with normal rats", "setting": "[3]; after dosing", "result": "one-third of normal"}]}]}
